# Assay results from article PMC8603004 (EFSA Journal, 2021).
# Marks after values point to notes of the source that are not given here.
# Legend:
# [1] = test system: Holstein Friesian dairy cows; assay: Three long‐term studies on enteric methane output; assay type: in vivo
# [2] = Second in vivo toxicokinetic study, metabolic profile in gut and plasma; parameters: species or system male Wistar rats
# In short: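 Single oral dose of 500 mg/kg bw 14C-labelled test compound to male Wistar rats. One animal per time point was killed at 1, 2 and 3 h post-dose and blood was collected. Stomach, small intestine, caecum and colon contents were removed for total radioactivity. Metabolites were characterised by NMR and/or LC/MS.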
# [3] = Incubation of 14C‐3‐NOP in liver fractions; assay type: in vitro ADME; settings: Beagle, dog, liver S9
# In short: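 14C-labelled test compound was incubated with or without NAD+ in liver S9, cytosol and microsomes from Sprague–Dawley rat, Wistar Han rat, Beagle dog and human. Aliquots were taken at several time points and the proteins precipitated. Supernatants were analysed by liquid scintillation counting and radio-HPLC, and half-life was derived from the time course.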
# [4] = Skin sensitisation study
# [5] = test system: bone marrow cells of NMRI BR mice; assay: In vivo micronucleus test, intraperitoneal
# In short: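 A preliminary intraperitoneal toxicity study in NMRI BR mice set the top dose for the OECD TG 474 bone marrow micronucleus test. In the main test, mice were dosed ip at 250, 500 and 1,000 mg/kg bw and sampled at 24 h; top-dose and control groups were also sampled at 48 h. 2,000 PCEs were scored per animal.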
# [6] = test system: ruminal microorganisms; assay: In vitro ruminal fermentation; settings: 3‐NOP added to the feed at different concentrations, three studies
# In short: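 Rumen fermentation was simulated in a chemostat (RUSITEC) as continuous culture of ruminal microorganisms. Each of three studies included a control without additive and one or more groups with test compound added to the feed at differing concentrations.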
# [7] = study 1 WUR, 54 mg 3‐NOP/kg TMR DM intake
# [8] = study 2 UK, 57 mg 3‐NOP/kg TMR DM intake
# [9] = study 3 PSU, 61 mg 3‐NOP/kg TMR DM intake
smiles,measurement,setting,value
"O=[N+]([O-])OCCCO [3‐NOP, propan‐1,3‐diol‐mononitrate]",Final BW,[1]; [7],668 kg
same,Milk fat,[1]; [7],43.4 g/kg
same,Milk protein,[1]; [7],36.3 ^* g/kg
same,TMR DM intake,[1]; [7],18.4 kg/day
same,kg EC milk/day,[1]; [7],25.7 kg EC milk/day
same,kg EC milk/kg DMI,[1]; [7],1.36 ^* kg EC milk/kg DMI
same,kg milk/day,[1]; [7],24.5 kg milk/day
same,g CH4/kg EC milk,"[1]; study 1 WUR, 54 mg 3‐NOP/kg TMR DM intake (control 17.1)",12.9 ^* (18.7) g CH4/kg EC milk
same,g CH4/kg DM intake,"[1]; study 1 WUR, 54 mg 3‐NOP/kg TMR DM intake (control 22.4)",17.7 ^* (25.5) g CH4/kg DM intake
same,g CH4/day,"[1]; study 1 WUR, 54 mg 3‐NOP/kg TMR DM intake, average over 15 weeks (control 423)",332 ^* (480) g CH4/day
same,Final BW,[1]; [8],721 kg
same,Milk fat,[1]; [8],39.9 ^* g/kg
same,Milk protein,[1]; [8],33.4 g/kg
same,TMR DM intake,[1]; [8],22.9 kg/day
same,kg EC milk/day,[1]; [8],35.0 ^* kg EC milk/day
same,kg EC milk/kg DMI,[1]; [8],1.53 kg EC milk/kg DMI
same,kg milk/day,[1]; [8],36.0 kg milk/day
same,g H2/day,"[1]; study 2 UK, 57 mg 3‐NOP/kg TMR DM intake (control 2.6)",10.6 ^* (2.4) g H2/day
same,g CH4/kg EC milk,"[1]; study 2 UK, 57 mg 3‐NOP/kg TMR DM intake (control 12.3)",8.4 ^* (10.1) g CH4/kg EC milk
same,g CH4/kg DM intake,"[1]; study 2 UK, 57 mg 3‐NOP/kg TMR DM intake (control 20.3)",13.5 ^* (16.7) g CH4/kg DM intake
same,g CH4/day,"[1]; study 2 UK, 57 mg 3‐NOP/kg TMR DM intake (control 449)",292 ^* (400) g CH4/day
same,Final BW,[1]; [9],648 kg
same,Milk fat,[1]; [9],40.2 ^* g/kg
same,Milk protein,[1]; [9],31.5 g/kg
same,TMR DM intake,[1]; [9],25.7 kg/day
same,kg EC milk/day,[1]; [9],37.5 kg EC milk/day
same,kg EC milk/kg DMI,[1]; [9],1.47 kg EC milk/kg DMI
same,kg milk/day,[1]; [9],38.2 kg milk/day
same,g H2/day,"[1]; study 3 PSU, 61 mg 3‐NOP/kg TMR DM intake (control 0.5)",2.6 ^* (0.4) g H2/day
same,g CH4/kg EC milk,"[1]; study 3 PSU, 61 mg 3‐NOP/kg TMR DM intake (control 11.2)",8.2 ^* (9.7) g CH4/kg EC milk
same,g CH4/kg DM intake,"[1]; study 3 PSU, 61 mg 3‐NOP/kg TMR DM intake (control 16.7)",12.1 ^* (14.9) g CH4/kg DM intake
same,g CH4/day,"[1]; study 3 PSU, 61 mg 3‐NOP/kg TMR DM intake (control 410)",308 ^* (403) g CH4/day
same,"Intact compound, share of radioactivity in small intestine content",[2]; 1 and 3 h after 500 mg/kg bw,< 4%
same,"Intact compound, share of radioactivity in stomach content",[2]; 1 and 3 h after 500 mg/kg bw,more than 80%
same,Radioactivity in plasma,[2]; 1 h post‐dose,713 μg 3‐NOP‐eq/g
same,Radioactivity in plasma,[2]; 2 h post‐dose,522 μg 3‐NOP‐eq/g
same,Radioactivity in plasma,[2]; 3 h post‐dose,156 μg 3‐NOP‐eq/g
same,Overall radioactivity recovered,[2]; after 1 h,88 % of the dose
same,Overall radioactivity recovered,[2]; after 2 h,78 % of the dose
same,Overall radioactivity recovered,[2]; after 3 h,58 % of the dose
same,Radioactivity in urine,[2]; urine 0 to 2 h of one animal,13.7 % of the applied dose
same,half-life,[3],1.1 h
same,Skin sensitisation potential,[4],did not show any skin sensitisation potential
same,Frequency of micronuclei,"[5]; 250, 500 and 1,000 mg/kg bw intraperitoneally",comparable between treated and negative control groups
same,Dose showing mortality,"[5]; preliminary toxicity study, intraperitoneal","2,000 mg/kg bw"
same,Methane output in vitro,[6],reduces methane output significantly
